Test results taken from ChEMBL document CHEMBL4257484, “Membrane-active antimicrobial poly(amino-modified alkyl) β-cyclodextrins synthesized via click reactions” (Medchemcomm, 2018).
Values after ≈ are worked out from the molar mass of the structure shown.

Tests used:
Salmonella typhimurium = assay: Antibacterial activity against drug-sensitive Salmonella typhimurium LT2 after 20 hrs by liquid microdilution method; format: functional, Salmonella enterica subsp. enterica serovar Typhimurium; details: Salmonella enterica, LT2, 20 h
Outline: (§1)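 Two-fold serial dilutions of compound in Mueller–Hinton broth, inoculated with 1 × 10^4 cells and cultured at 37 °C for 20 h in microtiter wells.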

Enterococcus faecalis [1] = assay: Antibacterial activity against drug-resistant Enterococcus faecalis MS29030 after 18 to 20 hrs by agar dilution method; format: functional
Outline: (§2)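 Agar dilution per CLSI. Overnight broth cultures were diluted 100-fold, and one loopful (about 10^5 to 10^4 CFU) was spotted onto agar plates containing the CD. Growth was scored after 18–20 h at 37 °C. MIC values are in µM.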

Streptococcus agalactiae = assay: Antibacterial activity against drug-resistant Streptococcus agalactiae B1 after 18 to 20 hrs by agar dilution method; format: functional; outline: as §2
[2] = Hemolytic activity in rabbit RBC at 20 uM after 20 mins relative to control; format: ADME, cell-based, Oryctolagus cuniculus, Erythrocyte; details: rabbit red blood cells (erythrocytes), read-out: Activity
Outline: (§3)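 Rabbit erythrocytes suspended in 150 mM NaCl/10 mM Hepes-NaOH, pH 7.4, at 0.5% hematocrit (final) and incubated with compound at 37 °C. The table footnote gives 20 min; the methods section gives 30 min. Hemolysis was read as absorbance at 540 nm, with 50 µM lysolecithin defining 100% hemolysis.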

Bacillus subtilis = assay: Antibacterial activity against drug-sensitive Bacillus subtilis 168 after 20 hrs by liquid microdilution method; format: functional; details: subsp. subtilis str. 168, 20 h; outline: as §1
[3] = Hemolytic activity in rabbit RBC at 1 uM after 20 mins relative to control; format: ADME, cell-based, Oryctolagus cuniculus, Erythrocyte; details: rabbit red blood cells (erythrocytes), read-out: Activity; outline: as §3
[4] = Hemolytic activity in rabbit RBC at 5 uM after 20 mins relative to control; format: ADME, cell-based, Oryctolagus cuniculus, Erythrocyte; details: rabbit red blood cells (erythrocytes), read-out: Activity; outline: as §3
Escherichia coli = assay: Antibacterial activity against drug-sensitive Escherichia coli K-12 W3110 after 20 hrs by liquid microdilution method; format: functional; details: K-12 substr. W3110, 20 h; outline: as §1
[5] = Hemolytic activity in rabbit RBC at 2 uM after 20 mins relative to control; format: ADME, cell-based, Oryctolagus cuniculus, Erythrocyte; details: rabbit red blood cells (erythrocytes), read-out: Activity; outline: as §3
[6] = Lipophilicity, log P of the compound; format: physicochemical; details: octanol/water
Staphylococcus aureus [7] = assay: Antibacterial activity against methicillin-sensitive Staphylococcus aureus FDA 209P after 20 hrs by liquid microdilution method; format: functional; outline: as §1
[8] = Hemolytic activity in rabbit RBC at 10 uM after 20 mins relative to control; format: ADME, cell-based, Oryctolagus cuniculus, Erythrocyte; details: rabbit red blood cells (erythrocytes), read-out: Activity; outline: as §3
Enterococcus faecium = assay: Antibacterial activity against drug-resistant Enterococcus faecium MS29120 after 18 to 20 hrs by agar dilution method; format: functional; outline: as §2
Enterococcus faecalis [9] = assay: Antibacterial activity against vancomycin-resistant Enterococcus faecalis MS29016 after 18 to 20 hrs by agar dilution method; format: functional; outline: as §2
Pseudomonas aeruginosa = assay: Antibacterial activity against drug-sensitive Pseudomonas aeruginosa PAO1 after 20 hrs by liquid microdilution method; format: functional; details: PAO1, 20 h; outline: as §1
[10] = Hemolytic activity in rabbit RBC at 50 uM after 20 mins relative to control; format: ADME, cell-based, Oryctolagus cuniculus, Erythrocyte; details: rabbit red blood cells (erythrocytes), read-out: Activity; outline: as §3
Staphylococcus aureus [11] = assay: Antibacterial activity against methicillin-resistant Staphylococcus aureus MS29202 after 18 to 20 hrs by agar dilution method; format: functional; outline: as §2

| SMILES | MIC (Salmonella typhimurium) | MIC (Enterococcus faecalis [1]) | MIC (Streptococcus agalactiae) | hemolysis at 20 min, 20 µM [2] | MIC (Bacillus subtilis) | hemolysis at 20 min, 1 µM [3] | hemolysis at 20 min, 5 µM [4] | MIC (Escherichia coli) | hemolysis at 20 min, 2 µM [5] | logP [6] | MIC (Staphylococcus aureus [7]) | hemolysis at 20 min, 10 µM [8] | MIC (Enterococcus faecium) | MIC (Enterococcus faecalis [9]) | MIC (Pseudomonas aeruginosa) | hemolysis at 20 min, 50 µM [10] | MIC (Staphylococcus aureus [11]) |
| --- | --- | --- | --- | --- | --- | --- | --- | --- | --- | --- | --- | --- | --- | --- | --- | --- | --- |
| NC(CC1CCCCC1)c1cn(C[C@H]2O[C@@H]3O[C@H]4[C@H](O)[C@@H](O)[C@@H](O[C@H]5[C@H](O)[C@@H](O)[C@@H](O[C@H]6[C@H](O)[C@@H](O)[C@@H](O[C@H]7[C@H](O)[C@@H](O)[C@@H](O[C@H]8[C@H](O)[C@@H](O)[C@@H](O[C@H]9[C@H](O)[C@@H](O)[C@@H](O[C@H]2[C@H](O)[C@H]3O)O[C@@H]9Cn2cc(C(N)CC3CCCCC3)nn2)O[C@@H]8Cn2cc(C(N)CC3CCCCC3)nn2)O[C@@H]7Cn2cc(C(N)CC3CCCCC3)nn2)O[C@@H]6Cn2cc(C(N)CC3CCCCC3)nn2)O[C@@H]5Cn2cc(C(N)CC3CCCCC3)nn2)O[C@@H]4Cn2cc(C(N)CC3CCCCC3)nn2)nn1 (some centres undefined) | 10 µM (≈ 23.7 µg/mL) | 40 µM (≈ 94.8 µg/mL) | 20 µM (≈ 47.4 µg/mL) | 117% | 3 µM (≈ 7.11 µg/mL) | 13% | 89% | 10 µM (≈ 23.7 µg/mL) | 31% | -0.35 | 10 µM (≈ 23.7 µg/mL) | 107% | 20 µM (≈ 47.4 µg/mL) | 20 µM (≈ 47.4 µg/mL) | 20 µM (≈ 47.4 µg/mL) | 118% | 20 µM (≈ 47.4 µg/mL) |
| O[C@@H]1[C@@H](O)[C@H]2O[C@H]3[C@H](O)[C@@H](O)[C@@H](O[C@H]4[C@H](O)[C@@H](O)[C@@H](O[C@H]5[C@H](O)[C@@H](O)[C@@H](O[C@H]6[C@H](O)[C@@H](O)[C@@H](O[C@H]7[C@H](O)[C@@H](O)[C@@H](O[C@H]8[C@H](O)[C@@H](O)[C@@H](O[C@@H]1[C@@H](Cn1cc(CNCC9CCCCC9)nn1)O2)O[C@@H]8Cn1cc(CNCC2CCCCC2)nn1)O[C@@H]7Cn1cc(CNCC2CCCCC2)nn1)O[C@@H]6Cn1cc(CNCC2CCCCC2)nn1)O[C@@H]5Cn1cc(CNCC2CCCCC2)nn1)O[C@@H]4Cn1cc(CNCC2CCCCC2)nn1)O[C@@H]3Cn1cc(CNCC2CCCCC2)nn1 | 10 µM (≈ 23.7 µg/mL) | > 40 µM | 40 µM (≈ 94.8 µg/mL) | 78% | 3 µM (≈ 7.11 µg/mL) | 0% | 13% | 5 µM (≈ 11.8 µg/mL) | 0% | -0.16 | 3 to 10 µM (≈ 7.11 to 23.7 µg/mL) | 38% | 20 µM (≈ 47.4 µg/mL) | 40 µM (≈ 94.8 µg/mL) | 20 µM (≈ 47.4 µg/mL) | 107% | 40 µM (≈ 94.8 µg/mL) |
| O[C@@H]1[C@@H](O)[C@H]2O[C@H]3[C@H](O)[C@@H](O)[C@@H](O[C@H]4[C@H](O)[C@@H](O)[C@@H](O[C@H]5[C@H](O)[C@@H](O)[C@@H](O[C@H]6[C@H](O)[C@@H](O)[C@@H](O[C@H]7[C@H](O)[C@@H](O)[C@@H](O[C@H]8[C@H](O)[C@@H](O)[C@@H](O[C@@H]1[C@@H](Cn1cc(CNCC9CCCC9)nn1)O2)O[C@@H]8Cn1cc(CNCC2CCCC2)nn1)O[C@@H]7Cn1cc(CNCC2CCCC2)nn1)O[C@@H]6Cn1cc(CNCC2CCCC2)nn1)O[C@@H]5Cn1cc(CNCC2CCCC2)nn1)O[C@@H]4Cn1cc(CNCC2CCCC2)nn1)O[C@@H]3Cn1cc(CNCC2CCCC2)nn1 | > 42 µM | > 42 µM | 10 µM (≈ 22.7 µg/mL) | 2% | 21 µM (≈ 47.7 µg/mL) | 2% | 1% | 21 µM (≈ 47.7 µg/mL) | 1% | -0.58 | 1 to 5 µM (≈ 2.27 to 11.4 µg/mL) | 1% | 21 µM (≈ 47.7 µg/mL) | > 42 µM | > 42 µM | 8% | 21 µM (≈ 47.7 µg/mL) |
| O[C@@H]1[C@@H](O)[C@H]2O[C@H]3[C@H](O)[C@@H](O)[C@@H](O[C@H]4[C@H](O)[C@@H](O)[C@@H](O[C@H]5[C@H](O)[C@@H](O)[C@@H](O[C@H]6[C@H](O)[C@@H](O)[C@@H](O[C@H]7[C@H](O)[C@@H](O)[C@@H](O[C@H]8[C@H](O)[C@@H](O)[C@@H](O[C@@H]1[C@@H](Cn1cc(CNCc9ccccc9)nn1)O2)O[C@@H]8Cn1cc(CNCc2ccccc2)nn1)O[C@@H]7Cn1cc(CNCc2ccccc2)nn1)O[C@@H]6Cn1cc(CNCc2ccccc2)nn1)O[C@@H]5Cn1cc(CNCc2ccccc2)nn1)O[C@@H]4Cn1cc(CNCc2ccccc2)nn1)O[C@@H]3Cn1cc(CNCc2ccccc2)nn1 | 21 µM (≈ 48.9 µg/mL) | > 41 µM | 21 µM (≈ 48.9 µg/mL) | 3% | 5 µM (≈ 11.6 µg/mL) | 2% | 4% | 21 µM (≈ 48.9 µg/mL) | 4% | -0.26 | 5 µM (≈ 11.6 µg/mL) | 2% | 41 µM (≈ 95.4 µg/mL) | 41 µM (≈ 95.4 µg/mL) | 21 µM (≈ 48.9 µg/mL) | 11% | 41 µM (≈ 95.4 µg/mL) |
| CC(C)CCCNCc1cn(C[C@H]2O[C@@H]3O[C@H]4[C@H](O)[C@@H](O)[C@@H](O[C@H]5[C@H](O)[C@@H](O)[C@@H](O[C@H]6[C@H](O)[C@@H](O)[C@@H](O[C@H]7[C@H](O)[C@@H](O)[C@@H](O[C@H]8[C@H](O)[C@@H](O)[C@@H](O[C@H]9[C@H](O)[C@@H](O)[C@@H](O[C@H]2[C@H](O)[C@H]3O)O[C@@H]9Cn2cc(CNCCCC(C)C)nn2)O[C@@H]8Cn2cc(CNCCCC(C)C)nn2)O[C@@H]7Cn2cc(CNCCCC(C)C)nn2)O[C@@H]6Cn2cc(CNCCCC(C)C)nn2)O[C@@H]5Cn2cc(CNCCCC(C)C)nn2)O[C@@H]4Cn2cc(CNCCCC(C)C)nn2)nn1 | 10 µM (≈ 22.8 µg/mL) | > 42 µM | 5 µM (≈ 11.4 µg/mL) | 23% | 3 µM (≈ 6.85 µg/mL) | 5% | 7% | 10 µM (≈ 22.8 µg/mL) | 5% | -0.15 | 3 to 10 µM (≈ 6.85 to 22.8 µg/mL) | 15% | 10 µM (≈ 22.8 µg/mL) | 42 µM (≈ 96 µg/mL) | 5 µM (≈ 11.4 µg/mL) | 56% | 21 µM (≈ 48 µg/mL) |
| NCCCCCCCc1cn(C[C@H]2O[C@@H]3O[C@H]4[C@H](O)[C@@H](O)[C@@H](O[C@H]5[C@H](O)[C@@H](O)[C@@H](O[C@H]6[C@H](O)[C@@H](O)[C@@H](O[C@H]7[C@H](O)[C@@H](O)[C@@H](O[C@H]8[C@H](O)[C@@H](O)[C@@H](O[C@H]9[C@H](O)[C@@H](O)[C@@H](O[C@H]2[C@H](O)[C@H]3O)O[C@@H]9Cn2cc(CCCCCCCN)nn2)O[C@@H]8Cn2cc(CCCCCCCN)nn2)O[C@@H]7Cn2cc(CCCCCCCN)nn2)O[C@@H]6Cn2cc(CCCCCCCN)nn2)O[C@@H]5Cn2cc(CCCCCCCN)nn2)O[C@@H]4Cn2cc(CCCCCCCN)nn2)nn1 | > 42 µM | > 42 µM | 42 µM (≈ 96 µg/mL) | 4% | 5 µM (≈ 11.4 µg/mL) | 3% | 4% | > 42 µM | 1% | -0.43 | 3 to 21 µM (≈ 6.85 to 48 µg/mL) | 3% | 21 µM (≈ 48 µg/mL) | > 42 µM | > 42 µM | 3% | 42 µM (≈ 96 µg/mL) |
| NC(CCc1ccccc1)c1cn(C[C@H]2O[C@@H]3O[C@H]4[C@H](O)[C@@H](O)[C@@H](O[C@H]5[C@H](O)[C@@H](O)[C@@H](O[C@H]6[C@H](O)[C@@H](O)[C@@H](O[C@H]7[C@H](O)[C@@H](O)[C@@H](O[C@H]8[C@H](O)[C@@H](O)[C@@H](O[C@H]9[C@H](O)[C@@H](O)[C@@H](O[C@H]2[C@H](O)[C@H]3O)O[C@@H]9Cn2cc(C(N)CCc3ccccc3)nn2)O[C@@H]8Cn2cc(C(N)CCc3ccccc3)nn2)O[C@@H]7Cn2cc(C(N)CCc3ccccc3)nn2)O[C@@H]6Cn2cc(C(N)CCc3ccccc3)nn2)O[C@@H]5Cn2cc(C(N)CCc3ccccc3)nn2)O[C@@H]4Cn2cc(C(N)CCc3ccccc3)nn2)nn1 (some centres undefined) | > 40 µM | 40 µM (≈ 97 µg/mL) | 20 µM (≈ 48.5 µg/mL) | 94% | 5 µM (≈ 12.1 µg/mL) | 4% | 17% | 20 µM (≈ 48.5 µg/mL) | 6% | -0.25 | 20 µM (≈ 48.5 µg/mL) | 47% | 20 µM (≈ 48.5 µg/mL) | 40 µM (≈ 97 µg/mL) | > 40 µM | 113% | 20 µM (≈ 48.5 µg/mL) |
